In ChEMBL document CHEMBL5214999, “Identification and Optimization of a Ligand-Efficient Benzoazepinone Bromodomain and Extra Terminal (BET) Family Acetyl-Lysine Mimetic into the Oral Candidate Quality Molecule I-BET432” (J Med Chem, 2022):
In brackets after ≈: the same amount, converted by molar mass.

Columns and labels:
[1] = target: T1, Bromodomain-containing protein 4 (Homo sapiens, UniProt O60885); assay: Inhibition of BRD4 BD1 (unknown origin) measured by TR-FRET assay
[2] = target: T1, Bromodomain-containing protein 4; assay: Inhibition of BRD4 BD2 (unknown origin) measured by TR-FRET assay
[3] = Artificial membrane permeability of the compound; assay type: ADME; conditions: PAMPA; read-out: permeability
C-C motif chemokine 2 = C-C motif chemokine 2 (Homo sapiens, UniProt P13500); assay: Inhibition of MCP-1 in LPS-stimulated human whole blood incubate for 24 hrs by immuno assay; assay type: tissue-based
[4] = Solubility of the compound in saline by CLND method; assay type: physicochemical
[5] = Lipophilicity, logD of compound at pH 7.4 by Chromatography; assay type: physicochemical; conditions: buffer
[6] = Solubility of the compound at pH 6.5 in fast state simulated intestinal fluid incubated for 16 hrs by HPLC analysis; assay type: physicochemical; conditions: fasted state simulated intestinal fluid
[7] = Oral bioavailability in Wistar Han rat at 3.1 mg/kg measured upto 24 hrs by LC-MS/MS analysis; assay type: ADME, organism-based; conditions: in vivo
How it was run: (§1)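 Male Wistar Han rats and beagle dogs were dosed iv as a 1 h infusion in DMSO with 10% (w/v) Kleptose HPB in saline (2%:98% or 5%:95% v/v). Oral doses were given in 1% (w/v) methylcellulose (400 cps) aqueous suspension. Oral values are means of n = 3 and iv values n = 1 unless otherwise noted.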

[8] = Unbound volume of distribution at steady state in Wistar Han rat at 3.1 mg/kg, po or 1 mg/kg, iv measured upto 24 hrs by LC-MS/MS analysis; assay type: ADME, organism-based; conditions: in vivo; how it was run: as §1
[9] = Intrinsic clearance in human hepatocytes measured after 120 mins by LC-MS/MS analysis; assay type: ADME, cell-based, Hepatocyte; conditions: 2 h
[10] = Clearance in Wistar Han rat blood at 3.1 mg/kg, po or 1 mg/kg, iv measured upto 24 hrs by LC-MS/MS analysis; assay type: ADME, organism-based; conditions: whole blood; how it was run: as §1
[11] = Half-life in Wistar Han rat at 3.1 mg/kg, po or 1 mg/kg, iv measured upto 24 hrs by LC-MS/MS analysis; assay type: ADME, organism-based; conditions: in vivo; how it was run: as §1
[12] = Volume of distribution at steady state in Wistar Han rat at 3.1 mg/kg, po or 1 mg/kg, iv measured upto 24 hrs by LC-MS/MS analysis; assay type: ADME, organism-based; conditions: in vivo, read-out: Vdss; how it was run: as §1
[13] = Intrinsic clearance in rat hepatocytes after 60 mins by LC-MS/MS analysis; assay type: ADME, cell-based, Hepatocyte; conditions: 1 h
[14] = Intrinsic clearance in dog hepatocytes incubated upto 45 mins by LC-MS/MS analysis; assay type: ADME, cell-based, Canis lupus familiaris, Hepatocyte; conditions: 0.75 h
[15] = Unbound clearance in Wistar Han rat blood at 3.1 mg/kg, po or 1 mg/kg, iv measured upto 24 hrs by LC-MS/MS analysis; assay type: ADME, organism-based; conditions: in vivo; how it was run: as §1
Cytochrome P450 3A4 = Cytochrome P450 3A4 (Homo sapiens, UniProt P08684); assay: Inhibition of CYP3A4 (unknown origin); assay type: ADME
[16] = target: Voltage-gated inwardly rectifying potassium channel KCNH2 (Homo sapiens, UniProt Q12809); assay: Inhibition of hERG; assay type: toxicity
Sequence of Voltage-gated inwardly rectifying potassium channel KCNH2 (Q12809 whole entry): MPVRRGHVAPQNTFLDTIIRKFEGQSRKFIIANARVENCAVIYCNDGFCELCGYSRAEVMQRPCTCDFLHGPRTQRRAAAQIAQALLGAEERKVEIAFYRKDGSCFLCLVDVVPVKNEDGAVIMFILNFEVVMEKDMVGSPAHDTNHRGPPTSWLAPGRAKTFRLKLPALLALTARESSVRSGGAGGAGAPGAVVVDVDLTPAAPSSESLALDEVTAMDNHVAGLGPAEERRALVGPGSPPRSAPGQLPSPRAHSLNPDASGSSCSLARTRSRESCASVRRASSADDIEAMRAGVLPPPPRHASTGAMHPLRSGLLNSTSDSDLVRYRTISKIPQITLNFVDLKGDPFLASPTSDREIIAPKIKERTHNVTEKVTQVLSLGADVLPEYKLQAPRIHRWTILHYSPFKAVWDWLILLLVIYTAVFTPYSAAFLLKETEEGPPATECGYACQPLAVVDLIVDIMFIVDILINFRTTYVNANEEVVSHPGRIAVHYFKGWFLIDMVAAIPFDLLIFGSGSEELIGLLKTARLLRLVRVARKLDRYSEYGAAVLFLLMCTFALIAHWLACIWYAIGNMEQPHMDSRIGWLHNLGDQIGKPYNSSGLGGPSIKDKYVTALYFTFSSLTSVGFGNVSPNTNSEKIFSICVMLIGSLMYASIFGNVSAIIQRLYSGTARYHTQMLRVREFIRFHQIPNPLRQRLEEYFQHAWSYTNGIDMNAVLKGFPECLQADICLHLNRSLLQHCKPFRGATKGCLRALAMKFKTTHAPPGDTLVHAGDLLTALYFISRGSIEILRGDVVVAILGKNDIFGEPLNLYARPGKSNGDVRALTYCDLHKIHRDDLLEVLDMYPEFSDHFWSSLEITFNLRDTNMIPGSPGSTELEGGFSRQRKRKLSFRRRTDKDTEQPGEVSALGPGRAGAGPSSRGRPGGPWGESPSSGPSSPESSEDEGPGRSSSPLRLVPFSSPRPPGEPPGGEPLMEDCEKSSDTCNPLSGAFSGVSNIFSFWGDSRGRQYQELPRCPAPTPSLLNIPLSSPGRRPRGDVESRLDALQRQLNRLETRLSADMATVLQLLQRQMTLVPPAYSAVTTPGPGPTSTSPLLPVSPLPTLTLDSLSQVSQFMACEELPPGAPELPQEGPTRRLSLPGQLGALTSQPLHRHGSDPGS

Sequence of C-C motif chemokine 2 (P13500 whole entry): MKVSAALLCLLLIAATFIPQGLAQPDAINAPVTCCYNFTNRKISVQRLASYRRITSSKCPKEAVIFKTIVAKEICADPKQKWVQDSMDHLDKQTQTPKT
Sequence of Cytochrome P450 3A4 (P08684 whole entry): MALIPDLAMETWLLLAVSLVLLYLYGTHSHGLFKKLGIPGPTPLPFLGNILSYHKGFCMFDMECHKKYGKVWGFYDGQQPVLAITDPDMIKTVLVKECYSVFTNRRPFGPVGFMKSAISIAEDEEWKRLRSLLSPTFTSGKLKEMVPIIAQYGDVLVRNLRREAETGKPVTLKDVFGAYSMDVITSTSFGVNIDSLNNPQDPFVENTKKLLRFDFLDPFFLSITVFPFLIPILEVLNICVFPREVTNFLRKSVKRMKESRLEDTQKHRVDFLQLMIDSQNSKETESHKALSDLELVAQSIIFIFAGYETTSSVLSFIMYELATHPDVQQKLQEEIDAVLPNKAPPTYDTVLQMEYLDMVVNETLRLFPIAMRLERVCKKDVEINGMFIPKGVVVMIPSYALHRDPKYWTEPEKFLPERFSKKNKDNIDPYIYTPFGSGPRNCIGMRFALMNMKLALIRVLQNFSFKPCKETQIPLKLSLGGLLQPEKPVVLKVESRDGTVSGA

Structure (SMILES)	IC50 [1]	IC50 [2]	Papp [3]	IC50 (C-C motif chemokine 2)	solubility kinetic [4]	chromatographic logD [5]	other results
COC[C@@H](C)n1c(C2CCOCC2)nc2cnc3cc(-c4c(C)noc4C)c(OC)cc3c21	39.8 nM	126 nM					
CCS(=O)(=O)c1ccc2c(c1)C(C(N)=O)=CN(C)C(=O)[C@@H]2C	1580 nM	3160 nM	1 ×10⁻⁶ cm/s	2000 nM	82 µg/mL (≈ 254 µM)	1.1	
C[C@H]1C(=O)N(C)C=C(c2cn[nH]c2)c2cc([C@H](O)CO)ccc21	15.8 nM	25.1 nM	0.8 ×10⁻⁶ cm/s	39.8 nM		0.8	solubility at 16 h [6]: > 1000 µg/mL; bioavailability [7]: 19%; Vduss [8]: 1.8 L/kg; CLH [9]: 0.52 mL/min/g; clearance [10]: 43 mL/min/kg; half-life [11]: 24.6 min; Vd [12]: 1 L/kg; CLH [13]: < 0.8 mL/min/g; CLH [14]: < 0.65 mL/min/g; CL free [15]: 75 mL/min/kg
CCOc1ccc2c(c1)C(c1cn[nH]c1)=CN(C)C(=O)[C@@H]2C	6.31 nM	3.98 nM	37 ×10⁻⁶ cm/s	25.1 nM	≥ 115 µg/mL	3.4	
CCOc1ccc2c(c1)C(c1cn(C)cn1)=CN(C)C(=O)[C@@H]2C	31.6 nM	25.1 nM	69 ×10⁻⁶ cm/s	50.1 nM	117 µg/mL (≈ 376 µM)	3.6	
CCS(=O)(=O)c1ccc2c(c1)C(c1cnn(C)c1)=CN(C)C(=O)[C@@H]2C	39.8 nM	79.4 nM	14.5 ×10⁻⁶ cm/s	39.8 nM	≥ 222 µg/mL	2.8	CLH [9]: < 0.45 mL/min/g; CLH [13]: 2.44 mL/min/g; CLH [14]: < 0.65 mL/min/g
COc1cc2c(cc1OC)[C@H](C)C(=O)N(C)C=C2	12600 nM	50100 nM				3.4	
COc1cc2c(cc1OC)[C@@H](C)C(=O)N(C)CC2	3980 nM	15800 nM				2.6	
COc1cc2c(cc1OC)CC(=O)N(C)C=C2	2000 nM	10000 nM				2.6	
C[C@H]1C(=O)N(C)C=C(c2cnn(C)c2)c2cc(C(CO)CO)ccc21	31.6 nM	100 nM	< 0.3 ×10⁻⁶ cm/s	31.6 nM	≥ 208 µg/mL	1.4	
CCOc1ccc2c(c1)C(c1cnn(C)c1)=CN(C)C(=O)[C@@H]2C	10 nM	7.94 nM	57 ×10⁻⁶ cm/s	20 nM	143 µg/mL (≈ 459 µM)	4.1	CLH [9]: 9.14 mL/min/g; CLH [13]: 72.36 mL/min/g; CLH [14]: < 0.65 mL/min/g
C[C@H]1C(=O)N(C)C=Cc2cc(CN3CCOCC3)ccc21	158 nM	631 nM	77.5 ×10⁻⁶ cm/s	398 nM	≥ 142 µg/mL	3.3	CLH [9]: < 0.45 mL/min/g; CLH [13]: 23.76 mL/min/g; CLH [14]: 3.37 mL/min/g
COc1cc2c(cc1OC)[C@H](C)C(=O)N(C)CC2	63100 nM	158000 nM				2.5	
C[C@H]1C(=O)N(C)C=Cc2cc(OC(CO)CO)ccc21	398 nM	1260 nM	4.2 ×10⁻⁶ cm/s	631 nM	≥ 142 µg/mL	1.3	
COc1cc2c(cc1OC)[C@@H](C)C(=O)N(C)C=C2	158 nM	631 nM	89 ×10⁻⁶ cm/s		≥ 139 µg/mL	3.4	solubility at 16 h [6]: > 1000 µg/mL; CLH [9]: < 0.45 mL/min/g; IC50 (Cytochrome P450 3A4): > 39800 nM; IC50 [16]: > 50100 nM; CLH [13]: 6.35 mL/min/g; CLH [14]: 2.64 mL/min/g
C[C@H]1C(=O)N(C)C=Cc2cc(CC3CCOCC3)ccc21	63.1 nM	316 nM	71 ×10⁻⁶ cm/s	631 nM	≥ 111 µg/mL	5.4	
C[C@H]1C(=O)N(C)C=Cc2cc(CN3CCCC3)ccc21	501 nM	7940 nM	36 ×10⁻⁶ cm/s	1580 nM	≥ 97 µg/mL	1.5	
CCOc1ccc2c(c1)C(c1c[nH]cn1)=CN(C)C(=O)[C@@H]2C	10 nM	10 nM	46 ×10⁻⁶ cm/s	50.1 nM	≥ 131 µg/mL	2.7	
CCOc1ccc2c(c1)C(n1ccnc1)=CN(C)C(=O)C2C (racemic)	39800 nM	25100 nM	58 ×10⁻⁶ cm/s		≥ 65 µg/mL	4.3	
CCS(=O)(=O)c1ccc2c(c1)C(c1ccncc1)=CN(C)C(=O)C2C (racemic)	631 nM	1580 nM	35 ×10⁻⁶ cm/s	1260 nM	128 µg/mL (≈ 359 µM)	2.8	

Now from value to molecule, other results behind:

IC50 [1]	IC50 [2]	Papp [3]	IC50 (C-C motif chemokine 2)	solubility kinetic [4]	chromatographic logD [5]	Structure (SMILES)	other results
251000 nM	126000 nM					CC(=O)N1CCCc2ccccc21	
50100 nM	158000 nM					Cc1noc(C)c1-c1ccccc1	
316 nM	794 nM	84 ×10⁻⁶ cm/s	1000 nM	≥ 128 µg/mL	4	COCCOc1ccc2c(c1)C=CN(C)C(=O)[C@@H]2C	
79.4 nM	251 nM	15 ×10⁻⁶ cm/s	158 nM	≥ 131 µg/mL	3.4	CCS(=O)(=O)c1ccc2c(c1)C(C)=CN(C)C(=O)[C@@H]2C	CLH [9]: < 0.45 mL/min/g; CLH [13]: 1.18 mL/min/g; CLH [14]: 0.77 mL/min/g
398 nM	1580 nM	24 ×10⁻⁶ cm/s	1000 nM	≥ 108 µg/mL	2.6	C[C@H]1C(=O)N(C)C=Cc2cc(CCO)ccc21	
631 nM	1580 nM	88 ×10⁻⁶ cm/s			4.3	COc1ccc2c(c1)C=CN(C)C(=O)[C@@H]2C	
> 50100 nM	> 50100 nM					Cc1nnc(C)n1-c1ccccc1	
20 nM	31.6 nM	< 0.3 ×10⁻⁶ cm/s	39.8 nM	≥ 185 µg/mL	1.5	Cc1nc(C2=CN(C)C(=O)[C@H](C)c3ccc(OCCO)cc32)c[nH]1	
398 nM	2000 nM	2.7 ×10⁻⁶ cm/s	1000 nM	≥ 101 µg/mL	1.1	C[C@H]1C(=O)N(C)C=Cc2cc(C(O)CO)ccc21 (some centres not stated)	
398 nM	2000 nM	3 ×10⁻⁶ cm/s	631 nM	≥ 209 µg/mL	1.2	C[C@H]1C(=O)N(C)C=Cc2cc(C(CO)CO)ccc21	
200 nM	631 nM	73 ×10⁻⁶ cm/s			5.9	CCc1ccc2c(c1)C=CN(C)C(=O)[C@@H]2C	
12.6 nM	20 nM	40 ×10⁻⁶ cm/s	15.8 nM	≥ 135 µg/mL	3.1	CCOc1ccc2c(c1)C(c1c[nH]c(C)n1)=CN(C)C(=O)[C@@H]2C	
3160 nM	10000 nM					Cc1cc(-c2ccccc2)cn(C)c1=O	
501 nM	1000 nM	70 ×10⁻⁶ cm/s	3160 nM	≥ 120 µg/mL	5	CCOc1ccc2c(c1)C=CN(C)C(=O)C2C (racemic)	
31.6 nM	20 nM	54 ×10⁻⁶ cm/s	126 nM	≥ 99 µg/mL	3.8	CCOc1ccc2c(c1)C(c1cc[nH]n1)=CN(C)C(=O)C2C (racemic)	
200 nM	1260 nM	42 ×10⁻⁶ cm/s	398 nM		3.1	CCS(=O)(=O)c1ccc2c(c1)C=CN(C)C(=O)[C@@H]2C (racemic)	
251 nM	501 nM	100 ×10⁻⁶ cm/s	1580 nM	≥ 146 µg/mL	5.1	CCS(=O)(=O)c1ccc2c(c1)C(c1ccccc1)=CN(C)C(=O)C2C (racemic)	
251 nM	794 nM	74 ×10⁻⁶ cm/s	631 nM	≥ 131 µg/mL	3.6	CC1C(=O)N(C)C=Cc2cc(OCC(C)(C)O)ccc21 (racemic)	
1580 nM	5010 nM	100 ×10⁻⁶ cm/s	5010 nM	≥ 86 µg/mL	4.3	C[C@H]1C(=O)N(C)C=Cc2ccccc21 (racemic)	
